Measured values taken from ChEMBL document CHEMBL1143758, “Antitumor studies. part 3: design, synthesis, antitumor activity, and molecular docking study of novel 2-methylthio-, 2-amino-, and 2-(N-substituted amino)-10-alkyl-2-deoxo-5-deazaflavins” (Bioorg Med Chem, 2007).
In brackets after ≈: the same amount, converted by molar mass.

Assays:
CCRF-HSB-2 = test: Antitumor activity against human CCRF-HSB2 cells by modified MTT assay; assay type: functional, cell-based
KB = test: Antitumor activity against human KB cells by modified MTT assay; assay type: functional, cell-based
Human alphaherpesvirus 1 = test: Antiviral activity against HSV1 in HELF cells assessed as reduction of virus plaque formation; assay type: functional; details: Human alphaherpesvirus 1, HELF; read-out: ED50 (the source's name)
Outline: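 In vitro plaque-reduction test against HSV-1, run with an acyclovir positive control. The value is reported as ED50, the minimum concentration that reduces virus plaque formation by 50%.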

SMILES: CCn1c2nc(SC)nc(=O)c-2cc2ccccc21
- IC50 (CCRF-HSB-2): 7.07 µg/mL (≈ 26.1 µM)
- IC50 (KB): 5.42 µg/mL (≈ 20 µM)
- EC50 (Human alphaherpesvirus 1): 20 µg/mL (≈ 73.7 µM)

SMILES: COc1ccc2c(c1)cc1c(=O)nc(N3CCOCC3)nc-1n2C
- IC50 (CCRF-HSB-2): 24.5 µg/mL (≈ 75.1 µM)
- IC50 (KB): 38.3 µg/mL (≈ 117 µM)

SMILES: CCn1c2nc(N3CCOCC3)nc(=O)c-2cc2cc(C)ccc21
- IC50 (CCRF-HSB-2): 27.7 µg/mL (≈ 85.4 µM)
- IC50 (KB): 50.8 µg/mL (≈ 157 µM)

SMILES: Cn1c2nc(N3CCOCC3)nc(=O)c-2cc2ccccc21
- IC50 (CCRF-HSB-2): > 100 µg/mL
- IC50 (KB): 68.1 µg/mL (≈ 230 µM)

SMILES: CCn1c2nc(NCCO)nc(=O)c-2cc2ccccc21
- IC50 (CCRF-HSB-2): 11.3 µg/mL (≈ 39.7 µM)
- IC50 (KB): 14 µg/mL (≈ 49.2 µM)

SMILES: COc1ccc2c(c1)cc1c(=O)[nH]c(=O)nc-1n2C
- IC50 (CCRF-HSB-2): 37.1 µg/mL (≈ 144 µM)
- IC50 (KB): 10 µg/mL (≈ 38.9 µM)

SMILES: CCn1c2nc(N(C)C)nc(=O)c-2cc2ccccc21
- IC50 (CCRF-HSB-2): 1.96 µg/mL (≈ 7.3 µM)
- IC50 (KB): 3.96 µg/mL (≈ 14.8 µM)

SMILES: CSc1nc2n(C)c3c(C)cccc3cc-2c(=O)n1
- IC50 (CCRF-HSB-2): 15.3 µg/mL (≈ 56.4 µM)
- IC50 (KB): 12 µg/mL (≈ 44.2 µM)

SMILES: CN1CCN(c2nc3n(C)c4ccc(Cl)cc4cc-3c(=O)n2)CC1
- IC50 (CCRF-HSB-2): 7.4 µg/mL (≈ 21.5 µM)
- IC50 (KB): 16.6 µg/mL (≈ 48.3 µM)

SMILES: CSc1nc2n(C)c3ccccc3cc-2c(=O)n1
- IC50 (CCRF-HSB-2): 1.91 µg/mL (≈ 7.42 µM)
- IC50 (KB): 1.97 µg/mL (≈ 7.66 µM)
- EC50 (Human alphaherpesvirus 1): 0.8 µg/mL (≈ 3.11 µM)

SMILES: Cc1ccc2c(c1)cc1c(=O)nc(N3CCCCC3)nc-1n2C
- IC50 (CCRF-HSB-2): 25.2 µg/mL (≈ 81.7 µM)
- IC50 (KB): 32.7 µg/mL (≈ 106 µM)

SMILES: Cc1cc2cc3c(=O)nc(N4CCOCC4)nc-3n(C)c2cc1C
- IC50 (CCRF-HSB-2): 6 µg/mL (≈ 18.5 µM)
- IC50 (KB): 8.8 µg/mL (≈ 27.1 µM)

SMILES: CSc1nc2n(C)c3ccc(C)cc3cc-2c(=O)n1
- IC50 (CCRF-HSB-2): 9.57 µg/mL (≈ 35.3 µM)
- IC50 (KB): 9.27 µg/mL (≈ 34.2 µM)

SMILES: Cn1c2nc(N3CCCCC3)nc(=O)c-2cc2cc(Cl)ccc21
- IC50 (CCRF-HSB-2): 69.4 µg/mL (≈ 211 µM)
- IC50 (KB): 82.6 µg/mL (≈ 251 µM)

SMILES: CCCCCCCCNc1nc2n(C)c3ccccc3cc-2c(=O)n1
- IC50 (CCRF-HSB-2): 8.9 µg/mL (≈ 26.3 µM)
- IC50 (KB): 7.9 µg/mL (≈ 23.3 µM)

SMILES: CCn1c2nc(N(C)CCO)nc(=O)c-2cc2ccccc21
- IC50 (CCRF-HSB-2): 26.3 µg/mL (≈ 88.2 µM)
- IC50 (KB): 23.5 µg/mL (≈ 78.8 µM)

SMILES: CN(C)c1nc2n(C)c3ccccc3cc-2c(=O)n1
- IC50 (CCRF-HSB-2): 22.6 µg/mL (≈ 88.9 µM)
- IC50 (KB): 20.1 µg/mL (≈ 79 µM)

SMILES: COc1ccc2c(c1)cc1c(=O)nc(N3CCN(C)CC3)nc-1n2C
- IC50 (CCRF-HSB-2): 12.6 µg/mL (≈ 37.1 µM)
- IC50 (KB): 27 µg/mL (≈ 79.6 µM)

SMILES: COc1ccc2c(c1)cc1c(=O)nc(SC)nc-1n2C
- IC50 (CCRF-HSB-2): 9.27 µg/mL (≈ 32.3 µM)
- IC50 (KB): 9.82 µg/mL (≈ 34.2 µM)

SMILES: Cc1ccc2c(c1)cc1c(=O)nc(N(C)C)nc-1n2C
- IC50 (CCRF-HSB-2): 16.4 µg/mL (≈ 61.1 µM)
- IC50 (KB): 24.8 µg/mL (≈ 92.4 µM)

SMILES: CSc1nc2n(C)c3cc(C)c(C)cc3cc-2c(=O)n1
- IC50 (CCRF-HSB-2): 7.06 µg/mL (≈ 24.7 µM)
- IC50 (KB): 11.4 µg/mL (≈ 39.9 µM)

SMILES: CCCCNc1nc2n(C)c3ccccc3cc-2c(=O)n1
- IC50 (CCRF-HSB-2): 6.04 µg/mL (≈ 21.4 µM)
- IC50 (KB): 7.31 µg/mL (≈ 25.9 µM)

SMILES: CN1CCN(c2nc3n(C)c4ccccc4cc-3c(=O)n2)CC1
- IC50 (CCRF-HSB-2): 5.9 µg/mL (≈ 19.1 µM)
- IC50 (KB): 8.44 µg/mL (≈ 27.3 µM)

SMILES: CSc1nc2n(C)c3ccc(Cl)cc3cc-2c(=O)n1
- IC50 (CCRF-HSB-2): 9.87 µg/mL (≈ 33.8 µM)
- IC50 (KB): 21.5 µg/mL (≈ 73.7 µM)

SMILES: Cn1c2nc(N3CCCCC3)nc(=O)c-2cc2ccccc21
- IC50 (CCRF-HSB-2): 24.7 µg/mL (≈ 83.9 µM)
- IC50 (KB): 32 µg/mL (≈ 109 µM)

SMILES: COc1ccc(OC)c2c1cc1c(=O)nc(SC)nc-1n2C
- IC50 (CCRF-HSB-2): 4.84 µg/mL (≈ 15.3 µM)
- IC50 (KB): 8.75 µg/mL (≈ 27.6 µM)
- EC50 (Human alphaherpesvirus 1): 20 µg/mL (≈ 63 µM)

SMILES: CCn1c2nc(N)nc(=O)c-2cc2ccccc21
- IC50 (CCRF-HSB-2): 1.64 µg/mL (≈ 6.83 µM)
- IC50 (KB): 1 µg/mL (≈ 4.16 µM)
- EC50 (Human alphaherpesvirus 1): 4 µg/mL (≈ 16.6 µM)

SMILES: CN(CCO)c1nc2n(C)c3ccccc3cc-2c(=O)n1
- IC50 (CCRF-HSB-2): 34.9 µg/mL (≈ 123 µM)
- IC50 (KB): 34.3 µg/mL (≈ 121 µM)

SMILES: CN(C)c1nc2n(C)c3ccc(Cl)cc3cc-2c(=O)n1
- IC50 (CCRF-HSB-2): 46.4 µg/mL (≈ 161 µM)
- IC50 (KB): 58.5 µg/mL (≈ 203 µM)

SMILES: CCn1c2nc(SC)nc(=O)c-2cc2cc(C)ccc21
- IC50 (CCRF-HSB-2): 1.82 µg/mL (≈ 6.38 µM)
- IC50 (KB): 1.73 µg/mL (≈ 6.06 µM)
- EC50 (Human alphaherpesvirus 1): 4 µg/mL (≈ 14 µM)

SMILES: COc1ccc2cc3c(=O)nc(SC)nc-3n(C)c2c1
- IC50 (CCRF-HSB-2): 5.92 µg/mL (≈ 20.6 µM)
- IC50 (KB): 7.69 µg/mL (≈ 26.8 µM)

SMILES: Cn1c2nc(N)nc(=O)c-2cc2ccccc21
- IC50 (CCRF-HSB-2): 13.7 µg/mL (≈ 60.6 µM)
- IC50 (KB): 17.9 µg/mL (≈ 79.1 µM)

SMILES: Cc1ccc2c(c1)cc1c(=O)nc(N)nc-1n2C
- IC50 (CCRF-HSB-2): 14.3 µg/mL (≈ 59.5 µM)
- IC50 (KB): 44.5 µg/mL (≈ 185 µM)

SMILES: COc1ccc2c(c1)cc1c(=O)nc(N(C)C)nc-1n2C
- IC50 (CCRF-HSB-2): 35.6 µg/mL (≈ 125 µM)
- IC50 (KB): 23.6 µg/mL (≈ 83 µM)

SMILES: Cn1c2nc(N3CCOCC3)nc(=O)c-2cc2cc(Cl)ccc21
- IC50 (CCRF-HSB-2): 96.1 µg/mL (≈ 291 µM)
- IC50 (KB): 52.7 µg/mL (≈ 159 µM)

SMILES: COc1ccc2cc3c(=O)nc(N(C)CCO)nc-3n(C)c2c1
- IC50 (CCRF-HSB-2): 39 µg/mL (≈ 124 µM)
- IC50 (KB): 36 µg/mL (≈ 115 µM)

SMILES: CCn1c2nc(N(C)CCO)nc(=O)c-2cc2cc(C)ccc21
- IC50 (CCRF-HSB-2): 9.5 µg/mL (≈ 30.4 µM)
- IC50 (KB): 25.1 µg/mL (≈ 80.4 µM)
